A selection: hits, their analogues and other compounds. The true share with any hit is near 0.96%.
AGP1-GFP MLPCN = yeast TOR pathway AGP1-GFP modulation | S. cerevisiae AGP1-GFP multiplex flow cytometry, 3 h; GFP as percent of DMSO wells | GFP response vs DMSO, % at 10 µM | 320,000 tested, 0.02% active;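 active means GFP response relative to DMSO above a set limit, near screen average plus 3 SD, cut at about 150% in these data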;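 further: median GFP channel fluorescence of the gated AGP1 strain per well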
CIT2-GFP yeast = modulators of TOR pathway CIT2-GFP in S. cerevisiae | S. cerevisiae CIT2-GFP strain, flow cytometry, 3 h; 100 means same as DMSO wells | AID 2029 | GFP response vs DMSO, % at 10 µM | 320,000 tested, 0.065% active;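 active means GFP response relative to DMSO above a set limit, near the screen mean plus 3 SD, cut at about 150% in these data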;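 further: ratio of well median GFP fluorescence to mean of DMSO wells on the plate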
T cell HTS = T cell immune modulation candidate; 330,000 tested, 0.068% active; response (vesicle binding), % at 7 µM; AID 2052; 2C CD8+ T cell-vesicle binding, flow cytometry; stronger effect = lower value;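 active means response, share of CD8 T cells binding vesicles, and their 90th percentile fluorescence all below set limits, cut at about 80% in these data, passing the limit was not always enough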;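 further: values below 100% mean blocked vesicle binding to the CD8+ T cells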
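Assay system: 2C TCR transgenic mouse naive CD8+ T cells, MACS-purified | Read-out: CD8+ gate FL2 mean fluorescence as % of same-row positive control | Signal: High-throughput flow cytometry with anti-B7-1 and anti-CD8 staining | Timing: Binding step 1.5 h, 37 °C, antibody labelling 20 min, ice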
RPL19A-GFP yeast = yeast TOR pathway RPL19A-GFP modulation; S. cerevisiae RPL19A-GFP strain, flow cytometry, 3 h; stronger effect = lower value; percent response vs DMSO, % at 10 µM; 330,000 tested, 0.3% active; AID 2025;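 active means percent response vs DMSO below 50%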;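 further: median channel GFP fluorescence of the barcoded RPL19A-GFP strain; ratio of sample median GFP to plate DMSO average so 100% = DMSO; lower means less RPL19A-GFP as with rapamycin TOR inhibition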
MEP2-GFP yeast = alters MEP2-GFP fluorescence in TOR pathway yeast screen; 330,000 tested, 0.51% active; GFP response vs DMSO, % at 10 µM; S. cerevisiae MEP2-GFP strain, flow cytometry GFP, 3 h; 100% = DMSO control level; AID 2016;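 active means GFP response versus DMSO above a set limit, roughly screen mean plus 3 SD, cut at about 180% in these data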;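 further: median GFP fluorescence of the barcode-gated MEP2-GFP cells per well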
LAP4-GFP MLPCN = alters LAP4-GFP fluorescence in TOR pathway yeast screen; S. cerevisiae LAP4-GFP multiplex, flow cytometry GFP, 3 h; median GFP as percent of DMSO wells; GFP response vs DMSO, % at 10 µM; 320,000 tested, 0.34% active; AID 2023;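 active means GFP response vs DMSO above a set limit, about the screen mean plus 3 SD, cut at about 150% in these data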
LAP4-GFP pick2 = second confirmation of modulators of TOR reporter LAP4-GFP in yeast; S. cerevisiae LAP4-GFP strain, flow cytometry GFP, 3 h; AID 2621; GFP response vs DMSO, % at 10 µM; shares compounds with LAP4-GFP MLPCN; 590 tested, 20% active;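 active means GFP signal as percent of the solvent control above about 150%, meaning raised reporter expression, limit read from the data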;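 further: ratio of well median GFP fluorescence to plate DMSO mean so 100% = DMSO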
MEP2 cherry2 = second confirmation of modulators of TOR reporter MEP2-GFP in yeast | shares compounds with LAP4-GFP MLPCN | S. cerevisiae MEP2-GFP strain, flow cytometry GFP, 3 h | GFP response vs DMSO, % at 10 µM | 590 tested, 10% active;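 active means GFP signal above 150% of the solvent control wells, that is a rise of more than half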;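 further: median channel GFP fluorescence of all gated yeast cells per well; ratio of median GFP to plate DMSO average so 100% = DMSO level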
RPL19A GFP CP2 = reconfirmed modulator of RPL19A-GFP TOR reporter in yeast. S. cerevisiae RPL19A-GFP strain, flow cytometry GFP, 3 h; stronger effect = lower value; 100% means same as DMSO wells. 590 tested, 3% active. GFP response vs DMSO, % at 10 µM. AID 2623. shares compounds with LAP4-GFP MLPCN;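 active means under 65% GFP response relative to DMSO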;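 further: median GFP channel fluorescence per well over the all cells gate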
CIT2 GFP CP2 = second confirmation of modulators of TOR reporter CIT2-GFP in yeast | shares compounds with LAP4-GFP MLPCN | S. cerevisiae CIT2-GFP strain, flow cytometry GFP, 3 h; DMSO control wells read 100% | GFP response vs DMSO, % at 10 µM | 590 tested, 8% active | AID 2624;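 active means GFP response vs DMSO above about 150%, limit read from the data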;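 further: median green fluorescence per well over all gated yeast cells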
AGP1 GFP CP2 = yeast AGP1-GFP TOR reporter modulation, second cherry pick. AID 2643. S. cerevisiae AGP1-GFP strain, flow cytometry GFP, 3 h. 590 tested, under 10 active. percent response vs DMSO, % at 10 µM. shares compounds with LAP4-GFP MLPCN;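 active means over 150 percent of DMSO response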;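 further: median GFP channel fluorescence over all cells without mother daughter split; sample median GFP divided by mean DMSO control so 100% equals DMSO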
s288c autofluor = counter-screen for compound autofluorescence in yeast s288c cells | shares compounds with LAP4-GFP MLPCN | S. cerevisiae s288c, 520 nm autofluorescence, flow cytometry, 3 h; stronger effect = higher value; zero means same as solvent-only cells | fluorescence change (kMESF span) at 33 µM | 610 tested, under 10 active | AID 2757;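 active means fluorescence span over the dose series, or activity score, above about 33, limit read from the data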
Yeast autofl DR = TOR screen hit shows autofluorescence in yeast s288c; 110 tested, under 10 active; fluorescence change (span) at 33 µM; shares compounds with LAP4-GFP MLPCN; S. cerevisiae s288c parental, compound autofluorescence, flow cytometry, 3 h;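 active means fluorescence change span, or the activity score built from it, above 25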
TORC1 bypass = compounds blocking wildtype yeast growth but not TORC1 bypass cells; shares compounds with LAP4-GFP MLPCN; S. cerevisiae BY4741 spot growth rating, 48-72 h; stronger effect = lower value; growth rating (0-3) at 30 µM; 120 tested, under 10 active;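 active means growth rating at most 1 for wild type yeast while the TORC1 bypass strain still grows fully, rated 3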
Numbers without * were called inactive; i = inactive; . = not tested or not shown.

SMILES | AGP1-GFP MLPCN | CIT2-GFP yeast | T cell HTS | RPL19A-GFP yeast | MEP2-GFP yeast | LAP4-GFP MLPCN | s288c autofluor | others
Nc1nc(NCCN2CCOCC2)nc(Nc2cccc(F)c2)c1[N+](=O)[O-] | . | . | . | . | . | . | . | Yeast autofl DR=0.31;TORC1 bypass=3
Cc1cc(-c2cc(C(=O)Nc3ccccc3)on2)nc(NCC2CC2)n1 | 87 | 96 | 667 | 98 | 92 | 108 | . | LAP4-GFP pick2=102;MEP2 cherry2=121;RPL19A GFP CP2=103;CIT2 GFP CP2=104;AGP1 GFP CP2=105
COc1ccc(Cn2c(=N)c(C(=O)NC3CCCCC3)cc3c(=O)n4ccccc4nc32)cc1 | 78 | 86 | 164 | 94 | 98 | 92 | .
Fc1ccc(C2CC(c3ccco3)=NN2c2ccccc2)cc1 (configuration not stated) | 101 | 96 | 255 | 96 | 103 | 107 | .
CCOC(=O)CSC1=NC(=O)/C(=C\c2ccc(Cl)cc2)S1 | 83 | 73 | i | 94 | 87 | 184* | 0.21 | Yeast autofl DR=0.16;TORC1 bypass=3
O=c1oc(/C=C/c2ccc([N+](=O)[O-])s2)nc2ccccc12 | 103 | 161* | 350 | 116 | 185* | 154* | 13
C[C@]12C=C[C@H](O)CC1=CCC1C2CC[C@@]2(C)C1CCC21OCCO1 (some centres not stated) | 110 | 84 | 181 | 71 | 103 | 197* | . | LAP4-GFP pick2=107;MEP2 cherry2=102;RPL19A GFP CP2=95;CIT2 GFP CP2=94;AGP1 GFP CP2=90
CC(=O)NC1C(=O)N=C(SCC(=O)Nc2cccc(Cl)c2)NC1=O (configuration not stated) | 111 | 110 | 326 | 103 | 104 | 108 | .
O=[N+]([O-])c1ccc(-c2cn3nc(-c4ccccc4)c(-c4ccccc4)nc3n2)cc1 | 50 | 119 | 117 | 105 | 261* | 171* | 3.1
CCCc1nnc(NC(=O)c2c(O)c3cccc4c3n(c2=O)CCC4)s1 | 64 | 80 | 268 | 51 | 81 | 98 | 3.8 | LAP4-GFP pick2=107;MEP2 cherry2=133;RPL19A GFP CP2=50*;CIT2 GFP CP2=128;AGP1 GFP CP2=47
Cc1ccc(-c2nc(CSCC(=O)N3CCN(c4ccccn4)CC3)c(C)o2)cc1 | 108 | 101 | 187 | 99 | 103 | 108 | .
Oc1c(I)cc(Cl)c2cccnc12 | 81 | 78 | 700 | 85 | 112 | 286* | 2.1 | LAP4-GFP pick2=226*;MEP2 cherry2=216*;RPL19A GFP CP2=77;CIT2 GFP CP2=176*;AGP1 GFP CP2=106;Yeast autofl DR=2.9;TORC1 bypass=0
O=C(NCc1ccc(Cl)cc1)c1ccc(CNc2c(N3CCOCC3)c(=O)c2=O)cc1 | 112 | 79 | 154 | 102 | 98 | 103 | .
Cc1cccc(C)c1NC(=O)CNC(=O)CCCN1C(=O)c2cccc3cccc(c23)C1=O | 182* | 414* | 196 | 170 | 449* | 375* | . | LAP4-GFP pick2=99;MEP2 cherry2=108;RPL19A GFP CP2=100;CIT2 GFP CP2=102;AGP1 GFP CP2=100
CCOC(=O)c1cc(-c2ccc(/C=C3/C(=O)NC(=O)C(C#N)=C3C)o2)ccc1Cl | 64 | 87 | i | 67 | 108 | 151* | 1.2
O=C(Nc1ccc2c(c1)OCCO2)c1ccc(Cl)c([N+](=O)[O-])c1 | 92 | 76 | 666 | 91 | 86 | 158* | . | LAP4-GFP pick2=105;MEP2 cherry2=103;RPL19A GFP CP2=97;CIT2 GFP CP2=93;AGP1 GFP CP2=97
CN1CCN(c2nc(-c3ccccc3)c3cc(Cl)ccc3n2)CC1 | 92 | 82 | 234 | 92 | 100 | 91 | .
O=C(CSCc1ccc(Cl)cc1)N1CCOCC1 | 102 | 102 | 153 | 101 | 99 | 93 | .
Nc1nc(Nc2cccc(Cl)c2)nc(Nc2cccc(F)c2)c1[N+](=O)[O-] | . | . | . | . | . | . | . | Yeast autofl DR=0.16;TORC1 bypass=3
Cc1nnc(NC(=O)CN2CCN(Cc3ccc(F)cc3Cl)CC2)s1 | 100 | 103 | 187 | 102 | 104 | 98 | .
O=C(Nc1ccc(Oc2cccnc2)cc1)C1CCN(Cc2cc(Cl)ccc2O)CC1 | 107 | 107 | 287 | 104 | 111 | 92 | .
Oc1ccc(CNc2ccccc2)c2cccnc12 | 99 | 102 | 221 | 95 | 105 | 78 | 0.4 | LAP4-GFP pick2=103;MEP2 cherry2=124;RPL19A GFP CP2=105;CIT2 GFP CP2=121;AGP1 GFP CP2=103
CCCc1cc(=O)n2nc(N3CCC(C(=O)N4CCN(c5cccc(OC)c5)CC4)CC3)sc2n1 | 97 | 103 | 794 | 96 | 98 | 92 | .
Cn1c(=O)c(NCCO)c2c3c(cccc31)C(=O)c1ccccc1-2 | 98 | 93 | 330 | 100 | 97 | 94 | .
CCOC(=O)CCS(=O)(=O)c1nc(-c2ccccc2)cc(C(F)(F)F)n1 | 130 | 99 | 717 | 90 | 145 | 185* | 0.4 | Yeast autofl DR=0.24;TORC1 bypass=3
O=C(NC(Cc1ccccc1)C(=O)O)/C(=C/c1ccc(Cl)cc1)NC(=O)c1ccccc1 (configuration not stated) | 101 | 101 | 425 | 108 | 101 | 92 | .
O=c1cc(-c2ccccc2)cc(-c2ccccc2)n1O | 89 | 69 | 147 | 99 | 97 | 194* | 1.2 | LAP4-GFP pick2=137;MEP2 cherry2=189*;RPL19A GFP CP2=70;CIT2 GFP CP2=125;AGP1 GFP CP2=63
C=CCN(C(=O)c1csnn1)C(C(=O)NCc1ccc(F)cc1)c1ccccc1F (configuration not stated) | 101 | 99 | 361 | 103 | 105 | 101 | .
COc1ccc(N2CCN(C(=O)CCS(=O)(=O)c3ccc4c(c3)NC(=O)CO4)CC2)cc1 | 108 | 105 | 766 | 100 | 102 | 103 | .

Bioassay records deposited in PubChem by NMMLSC.
